Measurements published in article PMC9488007 (Environmental Science and Ecotechnology, 2020).
Values after ≈ are worked out from the molar mass of the structure shown. Values joined by “and” are separate entries in the source; they are usually repeats but may differ in a detail not shown here. Identical values can stand only once. Like-named read-outs stand apart in the source and are kept apart here.

How the values were obtained:
[1] = Desorption kinetics of bisphenols from bisphenol-attached PVC microplastics; assay type: physicochemical
Procedure, shortened: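 Bisphenol-loaded PVC from the adsorption step was placed in water or simulated intestinal fluid (NaCl 0.12 M, Na2CO3 0.02 M, sodium taurocholate 15.5 mM) in sealed 1 L glass bottles. Bottles were agitated rotationally at 200 rpm in an oil bath. Bisphenol was measured in filtered supernatant at intervals from 0 to 75 h. Run in triplicate.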

Desorption isotherms = assay type: physicochemical
[2] = Adsorption of bisphenols onto PVC microplastics; assay type: physicochemical; conditions: 1.5 g PVC microplastics in 1 L, 48 h, room temperature
Procedure, shortened: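 Each bisphenol was dissolved in ethanol, then diluted in a 1 L glass bottle to initial concentrations of 0 to 1.0 mg L-1. PVC microplastics were added, and bottles were shaken at 200 rpm until adsorption equilibrium. Supernatants were filtered through a glass microfiber filter before bisphenol quantification. Run in triplicate.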

[3] = test system: grass carp hepatocyte cell line, L8824; assay: cells; assay type: cell-based; conditions: for IC50: Hepatocyte, 72 h; for Cytotoxicity (proliferation reduction), L8824: high concentration (2 mg L^−1)
[4] = test system: human breast adenocarcinoma cells, MCF-7; assay: cells; assay type: cell-based; conditions: for Cytotoxicity (proliferation reduction), MCF-7: high concentration (2 mg L^−1)
[5] = Physicochemical properties of the five bisphenols; conditions: calculated from log Kow and pKa
[6] = water, ref Wu et al.^3; cited from earlier work
[7] = calculated for concentration desorbed in warm-I
[8] = calculated for concentration desorbed in water

Row | SMILES | Fslow, slow fraction ([1]; cold-I, pH 7.5, 291 K) | Fvs, very slow fraction ([1]; cold-I, pH 7.5, 291 K) | krap, rapid desorption rate constant ([1]; cold-I, pH 7.5, 291 K) | kslow, slow desorption rate constant ([1]; cold-I, pH 7.5, 291 K) | kvs, very slow desorption rate constant ([1]; cold-I, pH 7.5, 291 K) | Fslow, slow fraction ([1]; warm-I, pH 6.5, 311 K) | Fvs, very slow fraction ([1]; warm-I, pH 6.5, 311 K) | krap, rapid desorption rate constant ([1]; warm-I, pH 6.5, 311 K) | kslow, slow desorption rate constant ([1]; warm-I, pH 6.5, 311 K) | kvs, very slow desorption rate constant ([1]; warm-I, pH 6.5, 311 K) | Fslow, slow fraction ([1]; water, pH 7.0, 291 K) | Fvs, very slow fraction ([1]; water, pH 7.0, 291 K) | krap, rapid desorption rate constant ([1]; water, pH 7.0, 291 K) | kslow, slow desorption rate constant ([1]; water, pH 7.0, 291 K) | kvs, very slow desorption rate constant ([1]; water, pH 7.0, 291 K) | HI, hysteresis index (Desorption isotherms; warm-I) | kFd, Freundlich constant for desorption (Desorption isotherms; warm-I (Table 2)) [mg^−1/n·L^−1/n·g^−1] | n, surface heterogeneity constant (desorption) (Desorption isotherms; warm-I (Table 2)) | HI, hysteresis index (Desorption isotherms; water) | kFd, Freundlich constant for desorption (Desorption isotherms; water (Table 2)) [mg^−1/n·L^−1/n·g^−1] | also measured
1 | CC(C)(c1ccc(O)cc1)c1ccc(O)cc1 [BPA, bisphenol A] | 0.395±0.003 | 0.043±0.005 | 0.809±0.302 10^-2 h^-1 | 10.90±0.407 10^-4 h^-1 | 9.442±0.716 10^-5 h^-1 | 0.303±0.046 | 0.019±0.003 | 2.163±0.456 10^-2 h^-1 | 11.40±0.898 10^-4 h^-1 | 9.069±0.647 10^-5 h^-1 | 0.284±0.004 | 0.076±0.004 | 0.746±0.206 10^-2 h^-1 | 5.979±0.555 10^-4 h^-1 | 6.997±0.788 10^-5 h^-1 | <0 | 0.398 | 1.218 | 0.289 | 1.033 | n, surface heterogeneity constant (desorption) (Desorption isotherms; water (Table 2)): 1.512; amount of bisphenol adsorbed on the PVC [2]: 0.19 mg/g; IC50 ([3]; read-out: IC50 to L8824): 16.2 µM and 3.7 µg/mL; Cytotoxicity (proliferation reduction), L8824 [3, 7]: 29.75%; Cytotoxicity (proliferation reduction), L8824 [3, 8]: 20.08%; IC50 ([4]; Homo sapiens, MCF7, 72 h, read-out: IC50 to MCF-7): 36.9 µM and 8.42 µg/mL; Cytotoxicity (proliferation reduction), MCF-7 [4, 7]: 21.75%; Cytotoxicity (proliferation reduction), MCF-7 [4, 8]: 12.36%; log Dow [5]: 3.32; kFa, Freundlich constant for adsorption [6]: 0.801 mg^−1/n·L^−1/n·g^−1; n, surface heterogeneity constant (adsorption) [6]: 1.21
2 | Oc1ccc(C(c2ccc(O)cc2)(C(F)(F)F)C(F)(F)F)cc1 [BPAF, bisphenol AF] | 0.409±0.002 | 0.003±0.001 | 1.007±0.318 10^-2 h^-1 | 9.957±0.755 10^-4 h^-1 | <0.01 10^-5 h^-1 | 0.315±0.007 | <0.001 | 2.609±0.521 10^-2 h^-1 | 13.80±2.684 10^-4 h^-1 | <0.01 10^-5 h^-1 | 0.272±0.010 | 0.068±0.002 | 0.794±0.230 10^-2 h^-1 | 5.983±0.498 10^-4 h^-1 | 6.314±0.606 10^-5 h^-1 | <0 | 0.465 | 1.154 | 0.326 | 1.933 | n, surface heterogeneity constant (desorption) (Desorption isotherms; water (Table 2)): 1.155; amount of bisphenol adsorbed on the PVC [2]: 0.24 mg/g; IC50 ([3]; read-out: IC50 to L8824, 72 h exposure, 291 K, MTT): 1.15 ± 0.18 µg/mL (≈ 3.42 µM); Cytotoxicity (proliferation reduction), L8824 [3, 7]: 46.31%; Cytotoxicity (proliferation reduction), L8824 [3, 8]: 32.70%; IC50 ([4]; Homo sapiens, MCF7, 72 h, read-out: IC50 to MCF-7, 72 h exposure, 311 K, MTT): 2.65 ± 1.34 µg/mL; Cytotoxicity (proliferation reduction), MCF-7 [4, 7]: 36.87%; Cytotoxicity (proliferation reduction), MCF-7 [4, 8]: 24.19%; IC50 ([4]; read-out: IC50 to MCF-7, 72 h exposure, 311 K, MTT): 7.87 ± 3.98 µM; kFa, Freundlich constant for adsorption [6]: 1.458 mg^−1/n·L^−1/n·g^−1; n, surface heterogeneity constant (adsorption) [6]: 1.14
